ChEMBL document CHEMBL4825700, “A comprehensive assessment of a new series of 5',6'-difluorobenzotriazole-acrylonitrile derivatives as microtubule targeting agents (MTAs)” (Eur J Med Chem, 2021)
The source made the active and inactive calls.

What was measured:
CCRF-CEM [1] = assay: Antiproliferative activity against human CCRF-CEM cells assessed as inhibition of cell proliferation measured after 96 hrs by MTT assay; assay type: functional, cell-based
[2] = Antiproliferative activity against human leukemia cells assessed as reduction in cell viability measured after 24 to 48 hrs by XTT assay; assay type: functional; settings: Panel leukemia (Carcinoma cell lines), time 24-48 hrs; for CC50: read-out: LC50 (the source's name)
[3] = system: Panel NCI-60 (60 carcinoma cell lines); assay: Antiproliferative against human NCI-60 cells assessed as reduction in cell growth incubated for 24 to 48 hrs by XTT assay; assay type: functional; settings: time 24-48 hrs
Outline: (§1)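 NCI60 panel screen by the NCI Developmental Therapeutics Program: single dose of 10 µM first; compounds meeting inhibition criteria retested at five 10-fold dilutions, 100 µM to 0.01 µM; GI50, TGI and LC50 derived.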

A549 = assay: Antiproliferative activity against human A549 cells assessed as reduction in cell growth at 4 to 16 uM incubated for 72 hrs in presence of extrusion-pump inhibitor, SS26 by CellTox based fluorescence analysis; assay type: functional; settings: dose 4-16 µM
Outline: (§2)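 A498, A-704, A549 and HT1197 cells (DMEM high glucose, 10% FBS, 37 °C, 5% CO2) plated 500/well with SiR-DNA 0.5 µM and CellTox Green 0.8x, treated next day at 1, 2, 4, 8, 16 µM alone or with EPI SS26 at fixed 1 µM, 0.3% DMSO. Nuclei and dead cells imaged at 0, 24, 48, 72 h; percentage growth calculated; three technical replicates.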

[4] = Antiproliferative against human ovarian cancer cells assessed as reduction in cell growth incubated for 24 to 48 hrs by XTT assay; assay type: functional, Panel ovarian (Carcinoma cell lines); settings: Ovarian carcinoma cell, time 24-48 hrs; outline: as §1
[5] = Antiproliferative against human prostate cancer cells assessed as reduction in cell growth incubated for 24 to 48 hrs by XTT assay; assay type: functional; settings: Panel prostate (Carcinoma cell lines), time 24-48 hrs; outline: as §1
HeLa [6] = assay: Induction of cell cycle arrest in human HeLa cells assessed as accumulation of cells at G0/G1 phase at 5 uM incubated for 24 hrs by 7-AAD staining based flow cytometry analysis (reference value: 65%); assay type: functional
Outline: (§3)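 HeLa seeded at 50% confluence, treated after 24 h with 5 or 10 µM for 24 or 48 h. Adherent plus floating cells fixed in ice-cold 70% ethanol overnight at -20 °C, stained with 7-AAD 20 min at room temperature; 20000 events per sample by flow cytometry; phase percentages compared with control.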

Tubulin (Homo sapiens) [7] = molecular target: T1, Tubulin (Homo sapiens) (UniProt P68371+Q9H4B7+P0DPH7+P68366+Q13509+Q71U36+P04350+Q3ZCM7+P07437+P68363+Q9BQE3+Q6PEY2+Q13885+Q9BVA1+Q9BUF5); assay: Disruption of microtubules in human HeLa cells assessed as increase in cytoplasmic dimensions at 50 nM incubated for 24 hrs by high-content confocal microscopy relative to control; assay type: cell-based
Outline: (§4)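 HeLa treated 24 h at 10, 25, 50, 100 and 500 nM, stained for β-tubulin and nuclei (DAPI), imaged by high-content confocal microscopy; tubulin disassembly and cell dimension compared with controls.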

[8] = Antiproliferative activity against human NSC lung cancer cells assessed as reduction in cell viability measured after 24 to 48 hrs by XTT assay; assay type: functional; settings: Non-small cell lung cancer cell line, time 24-48 hrs; for CC50: read-out: LC50 (the source's name)
HeLa [9] = assay: Induction of cell cycle arrest in human HeLa cells assessed as accumulation of cells at G2/M phase at 5 uM incubated for 24 hrs by 7-AAD staining based flow cytometry analysis (reference value: 30%); assay type: functional; outline: as §3
HeLa [10] = assay: Induction of cell cycle arrest in human HeLa cells assessed as accumulation of cells at S phase at 5 uM incubated for 24 hrs by 7-AAD staining based flow cytometry analysis (reference value: 5%); assay type: functional; outline: as §3
[11] = Antiproliferative against human melanoma cells assessed as reduction in cell growth incubated for 24 to 48 hrs by XTT assay; assay type: functional; settings: Panel melanoma (Carcinoma cell lines), time 24-48 hrs; for CC50: read-out: LC50 (the source's name); outline: as §1
Sus scrofa [12] = species on record: Sus scrofa; assay: Displacement of colchicine from pig tubulin assessed as reduction in colchicine effectiveness on tubulin assembly measured every 20 secs for 30 mins by fluorescence based analysis
NCI-H522 = assay: Antiproliferative activity against human NCI-H522 cells assessed as reduction in cell growth at […] measured after 24 to 48 hrs by XTT assay; assay type: functional; settings: time 24-48 hrs, read-out: GI; outline: as §1
HT1197 = assay: Antiproliferative activity against human HT1197 cells assessed as reduction in cell growth at 4 to 16 uM incubated for 72 hrs in presence of extrusion-pump inhibitor, SS26 by CellTox based fluorescence analysis; assay type: functional; settings: dose 4-16 µM; outline: as §2
A704 = assay: Antiproliferative activity against human A704 cells assessed as reduction in cell growth at 4 to 16 uM incubated for 48 to 72 hrs in presence of extrusion-pump inhibitor, SS26 by CellTox based fluorescence analysis; assay type: functional; settings: dose 4-16 µM, time 48-72 hrs; outline: as §2
HeLa [13] = assay: Induction of incomplete cytokinesis with increased cell dimension in human HeLa cells at 0.3 uM measured after 48 hrs by fluorescence microscopy; assay type: functional, cell-based
HeLa [14] = assay: Antiproliferative activity against human HeLa cells assessed as reduction in cell viability measured after 48 hrs by XTT assay; assay type: functional, cell-based
Outline: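 HeLa (DMEM, 10% FBS, 37 °C, 5% CO2) seeded 1500 cells/well, treated 24 h later at 0.1–5 µM for 24 and 48 h; DMSO vehicle as control. XTT reagent 4 h at 37 °C, absorbance at 490 nm; IC50 calculated from viability; more than three independent experiments, each in triplicate.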

HeLa [15] = assay: Induction of cell cycle arrest in human HeLa cells assessed as accumulation of cells at S phase at 10 uM incubated for 48 hrs by 7-AAD staining based flow cytometry analysis (reference value: 5%); assay type: functional; outline: as §3
[16] = Antiproliferative against human renal cancer cells assessed as reduction in cell growth incubated for 24 to 48 hrs by XTT assay; assay type: functional; settings: Panel renal (Carcinoma cell lines), time 24-48 hrs; outline: as §1
Tubulin (Homo sapiens) [17] = molecular target: T1, Tubulin (Homo sapiens); assay: Disruption of microtubules in human HeLa cells assessed as beta-tubulin disassembly at 50 to 500 nM incubated for 24 hrs by high-content confocal microscopy; assay type: cell-based; settings: dose 50-500 nM; outline: as §4
A498 = assay: Antiproliferative activity against human A498 cells assessed as reduction in cell growth at 4 to 16 uM incubated for 72 hrs in presence of extrusion-pump inhibitor, SS26 by CellTox based fluorescence analysis; assay type: functional; settings: dose 4-16 µM; outline: as §2
HeLa [18] = assay: Induction of cell cycle arrest in human HeLa cells assessed as accumulation of cells at G2/M phase at 10 uM incubated for 48 hrs by 7-AAD staining based flow cytometry analysis (reference value: 30%); assay type: functional; outline: as §3
Sus scrofa [19] = species on record: Sus scrofa; assay: Inhibition of pig tubulin polymerization measuring every 20 sec for 30 mins by fluorescence based analysis
[20] = Antiproliferative against human breast cancer cells assessed as reduction in cell growth incubated for 24 to 48 hrs by XTT assay; assay type: functional, Panel breast (Carcinoma cell lines); settings: Breast carcinoma cell, time 24-48 hrs; outline: as §1
HeLa [21] = assay: Induction of cell cycle arrest in human HeLa cells assessed as accumulation of cells at G2/M phase at 10 uM incubated for 24 hrs by 7-AAD staining based flow cytometry analysis (reference value: 30%); assay type: functional; outline: as §3
[22] = Antiproliferative activity against human colon cancer cells assessed as reduction in cell viability measured after 24 to 48 hrs by XTT assay; assay type: functional, Panel colon (Carcinoma cell lines); settings: Colon carcinoma cell, time 24-48 hrs
[23] = system: Panel CNS (Carcinoma cell lines); assay: Antiproliferative activity against human CNS cancer cells assessed as reduction in cell viability measured after 24 to 48 hrs by XTT assay; assay type: functional; settings: time 24-48 hrs; for CC50: read-out: LC50 (the source's name)
[24] = system: Panel CNS (Carcinoma cell lines); assay: Antiproliferative activity against human CNS cancer cells assessed as lethality measured after 24 to 48 hrs by XTT assay; assay type: functional; settings: time 24-48 hrs
Outline: (§5)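 NCI60 screen run by the NCI Developmental Therapeutics Program. A single 10 µM dose was first tested across the full 60-cell-line panel. Compounds meeting the inhibition selection criteria were then retested at five 10-fold dilutions from 100 µM to 0.01 µM. GI50, TGI and LC50 were reported as molar concentrations for each tumour-type group.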

HeLa [25] = assay: Induction of cell cycle arrest in human HeLa cells assessed as accumulation of cells at G0/G1 phase at 5 uM incubated for 48 hrs by 7-AAD staining based flow cytometry analysis (reference value: 65%); assay type: functional; outline: as §3
U-251 = assay: Antiproliferative activity against human U-251 cells assessed as lethality measured after 24 to 48 hrs by XTT assay; assay type: functional; settings: time 24-48 hrs; outline: as §5
HeLa [26] = assay: Induction of cell cycle arrest in human HeLa cells assessed as accumulation of cells at G0/G1 phase at 10 uM incubated for 24 hrs by 7-AAD staining based flow cytometry analysis (reference value: 65%); assay type: functional; outline: as §3
HeLa [27] = assay: Induction of cell cycle arrest in human HeLa cells assessed as accumulation of cells at G0/G1 phase at 10 uM incubated for 48 hrs by 7-AAD staining based flow cytometry analysis (reference value: 65%); assay type: functional; outline: as §3
HeLa [28] = assay: Induction of cell cycle arrest in human HeLa cells assessed as accumulation of cells at S phase at 5 uM incubated for 48 hrs by 7-AAD staining based flow cytometry analysis (reference value: 5%); assay type: functional; outline: as §3
HeLa [29] = assay: Induction of cell cycle arrest in human HeLa cells assessed as accumulation of cells at G2/M phase at 5 uM incubated for 48 hrs by 7-AAD staining based flow cytometry analysis (reference value: 30%); assay type: functional; outline: as §3
HeLa [30] = assay: Induction of cell cycle arrest in human HeLa cells assessed as accumulation of cells at S phase at 10 uM incubated for 24 hrs by 7-AAD staining based flow cytometry analysis (reference value: 5%); assay type: functional; outline: as §3
CCRF-CEM [31] = assay: Antiproliferative activity against human CCRF-CEM cells assessed as inhibition of cell growth at 10 uM measured after 24 to 48 hrs by XTT assay; assay type: functional; settings: time 24-48 hrs, read-out: GI; outline: as §1
[32] = read-out: LC50 (the source's name)

## COc1ccc(/C=C(\C#N)n2nnc3ccccc32)cc1
CCRF-CEM [1]
  IC50: 200 nM

## Cc1ccc(/C=C(\C#N)n2nnc3cc(F)c(F)cc32)cc1
[2]
  GI50: 391 nM
  TGI: ≥ 871 nM
  CC50: > 100000 nM
[3]
  GI50: ≤ 100 nM
  TGI: ≤ 1000 nM
[3]; [32]
  CC50: ≤ 1000 nM
A549
  Activity: Active
[4]
  GI50: 1470 nM
  TGI: ≥ 6080 nM
[4]; [32]
  CC50: ≥ 33800 nM
[5]
  GI50: 3320 nM
  TGI: 15600 nM
[5]; [32]
  CC50: 66200 nM
HeLa [6]
  Activity: 39%
Tubulin (Homo sapiens) [7]
  fold change (FC): 3
[8]
  GI50: 291 nM
  TGI: 1120 nM
  CC50: ≥ 6780 nM
HeLa [9]
  Activity: 54%
HeLa [10]
  Activity: 7%
[11]
  GI50: 360 nM
  TGI: ≥ 100000 nM
  CC50: ≥ 7670 nM
Sus scrofa [12]
  Activity: Active
NCI-H522
  inhibition of growth: 93%
HT1197
  Activity: Active
A704
  Activity: Active
HeLa [13]
  Activity: Active
HeLa [14]
  IC50: 3200 nM
HeLa [15]
  Activity: 3%
[16]
  GI50: 1770 nM
  TGI: 7410 nM
[16]; [32]
  CC50: ≥ 36700 nM
Tubulin (Homo sapiens) [17]
  Activity: Active
A498
  Activity: Active
HeLa [18]
  Activity: 87%
Sus scrofa [19]
  inhibition: Active
[20]
  GI50: 1160 nM
  LC50: > 100000 nM
  TGI: ≥ 5390 nM
HeLa [21]
  Activity: 66%
[22]
  GI50: 421 nM
  TGI: 1530 nM
[22]; [32]
  CC50: ≥ 5800 nM
[23]
  GI50: 1480 nM
  TGI: 2940 nM
  CC50: ≥ 5830 nM
[24]
  Activity: >=90%
HeLa [25]
  Activity: 41%
U-251
  Activity: >=90%
HeLa [26]
  Activity: 20%
HeLa [27]
  Activity: 10%
HeLa [28]
  Activity: 9%
HeLa [29]
  Activity: 50%
HeLa [30]
  Activity: 14%

## N#C/C(=C\c1cccc2cnccc12)n1nnc2ccccc21
[2]
  GI50: 253 nM
  TGI: ≥ 24300 nM
  CC50: > 100000 nM
[8]
  GI50: 532 nM
  TGI: ≥ 5130 nM
  CC50: > 100000 nM
CCRF-CEM [31]
  inhibition of growth at 10 µM: 100%
[11]
  GI50: 2040 nM
  TGI: > 100000 nM
  CC50: > 100000 nM
[20]
  GI50: 557 nM
  LC50: > 100000 nM
  TGI: ≥ 2840 nM
[23]
  GI50: 184 nM
  TGI: ≥ 3610 nM
  CC50: > 100000 nM
